What was measured:
[1] = test system: VeroE6 normal kidney epithelial; experiment: Live cells / PCD by FACS of nonpermeabilized cells stained with annexin-V and PI; assay type: cell-based, monkey; details: read-out: IC50 Live Cells (PCD)
Method in brief: (§1)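 Cells were seeded so that vehicle wells stayed subconfluent, then treated with a range of test compound concentrations for 4 days. Without permeabilization, they were stained with annexin-V-FITC and propidium iodide and analysed by flow cytometry. Double-negative cells (Q3) were scored as live and Q1+Q2 as programmed death. Vehicle was set to 100% viable and 0% dead. Results are the mean of three independent assays with SEM; group averages and ratios are derived from the IC50s.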

[2] = test system: NTERA-2 ECC; experiment: Cells with <2N DNA by FACS of permeabilized cells stained with PI; assay type: cell-based, human
Method in brief: (§2)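 Cells were exposed to a range of test compound concentrations alongside vehicle (DMSO) controls. They were then permeabilized, stained with propidium iodide, and DNA content was read by flow cytometry. IC50 is the concentration at which 50% of cells hold <2N DNA, from 3 independent repetitions with SEM. Line averages and differentiated/pluripotent ratios are derived from these IC50s. NTERA-2 was also run as a time course at 5 μM, normalized to vehicle at each time point.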

[3] = test system: TERA-2 ECC; experiment: Cellular ATP level; assay type: cell-based, human; details: read-out: IC50 ATP
Method in brief: (§3)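 Cellular ATP was measured with a CellTiter-Glo luminescence viability assay after exposure to a concentration range of test compound. IC50 is the average of three independent assays. Mean IC50s across differentiated or human pluripotent lines, and their ratio, are derived from the per-line values.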

[4] = test system: human pluripotent cells; experiment: DNA loss; assay type: cell-based
Method in brief: as §2

[5] = test system: VeroE6 cells; experiment: Inhibition of cell proliferation; assay type: cell-based, monkey; details: read-out: IC50 inhibition of proliferation
[6] = test system: H1 ESCs; experiment: Immunoblotting of total cell extracts; assay type: cell-based, human
Method in brief: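 Cells were cultured with 2.5 μM test compound for up to 96 h, and attached plus unattached cells were pooled. Whole-cell RIPA lysates were run on 4–12% Bis-Tris gels, transferred to nitrocellulose and blocked in 5% milk/TBS. Primary antibodies went on overnight at 4°C, followed by infrared secondary antibodies and imager quantitation. Each blot carried untreated U2OS as a shared standard, with Ponceau-S histones for normalization and lighter exposures for quantitation. Adriamycin for 24 h (NTERA-2 1 μM, H108 2 μM) served as a DNA-break control.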

[7] = test system: H108 normal skin fibroblast; experiment: Cellular ATP level; assay type: cell-based, human; details: read-out: IC50 ATP
Method in brief: as §3

[8] = test system: GCT27D.C1 teratocarcinoma xenografts; experiment: Teratocarcinoma xenograft, daily intraperitoneal injections; assay type: in vivo, mice
Method in brief: (§4)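 Six-week-old female […] BALB/c nude mice were injected subcutaneously in the lower right flank with 200 μL of 50% Matrigel holding 2 million NTERA-2 or 5 million GCT27D.C1 cells (eight mice per model). Once tumors were palpable, mice received 40 mg/kg test compound i.p. daily (DMSO solution diluted in sunflower oil to 200 μL) or vehicle. Tumor volume was calculated as length × width² × 0.5 from calipers, TGI was calculated, and body weight was tracked. Tumors were harvested 15 days later.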

[9] = test system: differentiated cells; experiment: PCD / live cell loss; assay type: cell-based; details: read-out: IC50 initiation of PCD, on average; average over differentiated cells
Method in brief: as §1

[10] = test system: GCT27D.C1 ECC; experiment: Live cells / PCD by FACS of nonpermeabilized cells stained with annexin-V and PI; assay type: cell-based, human; details: read-out: IC50 Live Cells, 4 days
Method in brief: as §1

[11] = test system: WA09/H9 ESC; experiment: Cellular ATP level; assay type: cell-based, human; details: read-out: IC50 ATP
Method in brief: as §3

[12] = test system: SCUi24 iPSC; experiment: Live cells / PCD by FACS of nonpermeabilized cells stained with annexin-V and PI; assay type: cell-based, human; details: read-out: IC50 Live Cells
Method in brief: as §1

[13] = test system: differentiated cells; experiment: Inhibition of cell proliferation; assay type: cell-based; details: read-out: IC50 inhibition of proliferation; insensitive differentiated cells
[14] = test system: NTERA-2 teratocarcinoma xenografts; experiment: Teratocarcinoma xenograft, daily intraperitoneal injections; assay type: in vivo, mice
Method in brief: as §4

[15] = Toxicity studies in mice; assay type: in vivo, mouse; details: doses from 20 to 100 mg/kg body weight
[16] = test system: HBEC normal lung epithelial; experiment: Cells with <2N DNA by FACS of permeabilized cells stained with PI; assay type: cell-based, human; details: read-out: IC50 DNA (50% of cells with <2N DNA)
Method in brief: as §2

[17] = test system: NTERA-2 ECC; experiment: Cellular ATP level; assay type: cell-based, human; details: read-out: IC50 ATP
Method in brief: as §3

[18] = test system: HBEC normal lung epithelial; experiment: Live cells / PCD by FACS of nonpermeabilized cells stained with annexin-V and PI; assay type: cell-based, human; details: read-out: IC50 Live Cells
Method in brief: as §1

[19] = test system: human pluripotent cells (ESC, iPSC, ECC lines); experiment: PCD / live cell loss; assay type: cell-based; details: ratio of average IC50
Method in brief: as §1

[20] = test system: TERA-2 ECC; experiment: Cells with <2N DNA by FACS of permeabilized cells stained with PI; assay type: cell-based, human; details: read-out: IC50 DNA (50% of cells with <2N DNA)
Method in brief: as §2

[21] = test system: H1-diff (spontaneously differentiated H1 ESCs); experiment: Live cells / PCD by FACS of nonpermeabilized cells stained with annexin-V and PI; assay type: cell-based, human; details: read-out: IC50 Live Cells, 4 days
Method in brief: as §1

[22] = test system: human pluripotent cells (ESCs, iPSCs, ECCs); experiment: ATP loss, summary over pluripotent cell lines; assay type: cell-based
Method in brief: as §3

[23] = H1, 2.5 μM WX8, normalized to histones

Structure (SMILES): C(=N\Nc1nc(Nc2ccccc2)nc(N2CCOCC2)n1)/c1c[nH]c2ccccc12 [WX8]
- IC50 [1]: 60 µM
- Cells with <2N DNA ([2]; NTERA-2, 5 μM WX8, 96h (4 days)): > 80%
- IC50 ([2]; read-out: IC50 DNA (50% of cells with <2N DNA), NTERA-2 ECC): 3.5 µM
- IC50 [3]: 3 µM
- Difference in DNA loss, differentiated vs pluripotent cells ([4]; ratio of average IC50): 24 fold
- IC50 ([4]; read-out: IC50 DNA loss, on average, average over human pluripotent cells): 2.8 µM
- IC50 [5]: 0.45 µM
- CASP3 cleavage ([6]; H1, 2.5 μM WX8): < 2%
- PARP cleavage ([6]; H1, 2.5 μM WX8): 20%
- Accumulation of p62 protein [6, 23]: < 2 fold
- Accumulation of total LC3 protein [6, 23]: 2 fold
- CASP12 cleavage ([6]; H1, WX8): < 2%
- Cleaved CASP7 ([6]; H1, WX8): not detected
- IC50 [7]: 15 µM
- Tumor growth inhibition (TGI) ([8]; GCT27D.C1 tumors, 40 mg WX8/kg daily i.p.): 78%
- OCT4-, SOX2- and Ki67-stained cells in tumor slices ([8]; GCT27D.C1 tumors, 40 mg WX8/kg daily i.p., immunohistochemistry): selectively eliminated cells expressing OCT4 or SOX2 protein with no detectable effect on proliferating cells
- Mouse body weights ([8]; GCT27D.C1 xenograft mice, 40 mg WX8/kg daily i.p.): maintained
- Effect on teratocarcinoma xenografts ([8]; GCT27D.C1 xenografts, intraperitoneal injections of WX8): Eliminated stem cells and inhibited tumor growth
- IC50 [9]: 81.3 µM
- IC50 [10]: 0.28 µM
- IC50 [11]: 0.26 µM
- IC50 [12]: 2.5 µM
- IC50 [13]: > 100 µM
- Tumor growth inhibition (TGI) ([14]; NTERA-2 tumors, 40 mg WX8/kg daily i.p.): 71%
- Mouse body weights ([14]; NTERA-2 xenograft mice, 40 mg WX8/kg daily i.p.): maintained
- Effect on teratocarcinoma xenografts ([14]; NTERA-2 xenografts, intraperitoneal injections of WX8): Eliminated stem cells and inhibited tumor growth
- Maximum dose at which no indication of mouse impairment was observed [15]: 40 mg/kg
- IC50 [16]: 20 µM
- IC50 [17]: 0.48 µM
- IC50 [18]: 140 µM
- Difference in the initiation of PCD, differentiated vs pluripotent cells [19]: 35 fold
- IC50 [20]: 5 µM
- IC50 [21]: > 10 µM
- Difference in ATP loss, differentiated vs pluripotent cells ([22]; ratio of average IC50): 13 fold
- IC50 ([22]; read-out: IC50 ATP loss, on average, average over human pluripotent cells): 1.2 µM

From article PMC8828683 (Stem Cell Reports, 2022)
